From ChEMBL document CHEMBL5303300, “EUbOPEN Chemogenomics Library - Multiplex” (2023)
Where “and” joins values, the source holds several entries; their conditions need not be identical. Equal values may be shown once.

Test system: HEK-293T
Experiment: Multiplex assay against HEK293T
Type: toxicity, cell-based
Conditions: human, number of replicates 2
Summary of the method: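 Compound was added to live cells that had been stained at seeding with Hoechst33342, BioTracker Green Microtubule Cytoskeleton Dye, MitoTracker Red and Annexin V Alexa Fluor 680, and imaging followed on a CQ1 microscope at 37°C and 5% CO2. CellPathfinder machine-learning gating divided cells into Hoechst high-intensity objects or normal cells, normal cells into healthy, pyknosed or fragmented nuclei, and pyknosed cells into mitotic or apoptotic. Tubulin, mitochondrial-mass and membrane-permeability phenotypes are per cents of healthy-nucleus cells.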

[1] = 12 h, 1 µM, compound concentration 1 uM
[2] = 12 h, 10 µM, compound concentration 10 uM
[3] = 24 h, 1 µM, compound concentration 1 uM
[4] = 24 h, 10 µM, compound concentration 10 uM
[5] = 48 h, 1 µM, compound concentration 1 uM
[6] = 48 h, 10 µM, compound concentration 10 uM

## CN(C)CCN(Cc1ccc(-c2ccc(CNCCc3ccccc3)cc2)cc1)C(=O)CCC1CCCC1.Cl.Cl
[1]
  Population Apoptotic (%): 45% and 51%
  Population Fragmented Nuclei (%): 2% and 1%
  Population Healthy Nuclei (%): 87% and 86%
  Population Hoechst High Intensity Objects (%): 6% and 3%
  Population Membrane Permeable-Phenotype (%): 2%
  Population Mitochondria Different-Phenotype (%): 34% and 33%
  Population Mitotic Cells (%): 54% and 48%
  Population Normal (%): 93% and 96%
  Population Pyknosed Nuclei (%): 9% and 11%
  Population Tubulin-Different-Phenotype (%): 86% and 78%
  Total Cell Count: 835 and 591
[2]
  Population Apoptotic (%): 61% and 57%
  Population Fragmented Nuclei (%): 7% and 4%
  Population Healthy Nuclei (%): 43% and 42%
  Population Hoechst High Intensity Objects (%): 28% and 30%
  Population Membrane Permeable-Phenotype (%): 4% and 1%
  Population Mitochondria Different-Phenotype (%): 72% and 73%
  Population Mitotic Cells (%): 38% and 42%
  Population Normal (%): 71% and 69%
  Population Pyknosed Nuclei (%): 48% and 52%
  Population Tubulin-Different-Phenotype (%): 93% and 96%
  Total Cell Count: 396 and 358
[3]
  Population Apoptotic (%): 36%
  Population Fragmented Nuclei (%): 4% and 6%
  Population Healthy Nuclei (%): 89% and 85%
  Population Hoechst High Intensity Objects (%): 6% and 5%
  Population Membrane Permeable-Phenotype (%): 1%
  Population Mitochondria Different-Phenotype (%): 17% and 21%
  Population Mitotic Cells (%): 63%
  Population Normal (%): 93% and 94%
  Population Pyknosed Nuclei (%): 6% and 7%
  Population Tubulin-Different-Phenotype (%): 63% and 61%
  Total Cell Count: 1227 and 899
[4]
  Population Apoptotic (%): 73%
  Population Fragmented Nuclei (%): 5%
  Population Healthy Nuclei (%): 42% and 36%
  Population Hoechst High Intensity Objects (%): 31% and 39%
  Population Membrane Permeable-Phenotype (%): 3% and 1%
  Population Mitochondria Different-Phenotype (%): 80% and 84%
  Population Mitotic Cells (%): 26%
  Population Normal (%): 68% and 60%
  Population Pyknosed Nuclei (%): 51% and 57%
  Population Tubulin-Different-Phenotype (%): 89% and 95%
  Total Cell Count: 357 and 312
[5]
  Population Apoptotic (%): 15% and 20%
  Population Fragmented Nuclei (%): 12% and 9%
  Population Healthy Nuclei (%): 84% and 86%
  Population Hoechst High Intensity Objects (%): 8%
  Population Membrane Permeable-Phenotype (%): 4% and 5%
  Population Mitochondria Different-Phenotype (%): 0% and 2%
  Population Mitotic Cells (%): 84% and 79%
  Population Normal (%): 91%
  Population Pyknosed Nuclei (%): 3% and 4%
  Population Tubulin-Different-Phenotype (%): 21% and 25%
  Total Cell Count: 3014 and 1979
[6]
  Population Apoptotic (%): 88% and 79%
  Population Fragmented Nuclei (%): 9% and 5%
  Population Healthy Nuclei (%): 30% and 28%
  Population Hoechst High Intensity Objects (%): 33% and 40%
  Population Membrane Permeable-Phenotype (%): 1% and 0%
  Population Mitochondria Different-Phenotype (%): 82% and 91%
  Population Mitotic Cells (%): 11% and 20%
  Population Normal (%): 66% and 59%
  Population Pyknosed Nuclei (%): 60% and 65%
  Population Tubulin-Different-Phenotype (%): 84% and 93%
  Total Cell Count: 318 and 281
